Measurements as given in ChEMBL document CHEMBL3397040, “Synthesis and antitumor activity of novel per-butyrylated glycosides of podophyllotoxin and its derivatives” (Bioorg Med Chem, 2015).

What was measured:
Type in all cases: functional, cell-based
[1] = Anticancer activity against human HL60 cells after 48 hrs by MTT assay; conditions: HL-60, 48 h
Summary of the method: (§1)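 Cells grown in RPMI-1640 or DMEM with 10% FBS at 37 °C, 5% CO2. Seeded at 1 × 10^5 cells/mL in 100 µL per well. Adherent lines were allowed to attach for 12 h before drug; suspension cells were seeded just before drug. Triplicate exposure to a range of compound concentrations for 48 h. MTT (100 µg/well) was added for 4 h at 37 °C, cells lysed with SDS, and OD read at 595 nm.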

[2] = Anticancer activity against human SMMC7721 cells after 48 hrs by MTT assay; conditions: SMMC-7721, 48 h; summary of the method: as §1
[3] = tested on: A549; test: Anticancer activity against human A549 cells after 48 hrs by MTT assay; conditions: A549, 48 h; summary of the method: as §1
[4] = tested on: MCF7; test: Anticancer activity against human MCF7 cells after 48 hrs by MTT assay; conditions: MCF7, 48 h; summary of the method: as §1
[5] = tested on: SW480; test: Anticancer activity against human SW480 cells after 48 hrs by MTT assay; conditions: SW480, 48 h; summary of the method: as §1

| IC50 [3] [µM] | IC50 [4] [µM] | IC50 [5] [µM] | SMILES | IC50 [1] [µM] | IC50 [2] [µM] |
| --- | --- | --- | --- | --- | --- |
| 7.62 | 13.5 | 16.8 | CCCC(=O)O[C@@H]1[C@@H](OC(=O)CCC)[C@H](C)O[C@@H](O[C@@H]2c3cc4c(cc3[C@@H](c3cc(OC)c(OC)c(OC)c3)[C@H]3C(=O)OC[C@@H]32)OCO4)[C@@H]1OC(=O)CCC | 5.32 | 15.2 |
| 0.61 | 1.42 | 1.11 | CCCC(=O)O[C@@H]1[C@@H](O[C@@H]2c3cc4c(cc3[C@@H](c3cc(OC)c(OC)c(OC)c3)[C@H]3C(=O)OC[C@@H]32)OCO4)OC[C@@H](OC(=O)CCC)[C@@H]1OC(=O)CCC | 0.6 | 0.78 |
| 16 | 39.1 | 38.7 | CCCC(=O)OC[C@H]1O[C@H](O[C@@H]2c3cc4c(cc3[C@@H](c3cc(OC)c(O)c(OC)c3)[C@H]3C(=O)OC[C@@H]32)OCO4)[C@H](OC(=O)CCC)[C@@H](OC(=O)CCC)[C@@H]1OC(=O)CCC | 16.9 | 16.8 |
| 5.7 | 5.67 | 10.7 | CCCC(=O)OC[C@H]1O[C@H](O[C@@H]2c3cc4c(cc3[C@@H](c3cc(OC)c(O)c(OC)c3)[C@H]3C(=O)OC[C@@H]32)OCO4)[C@H](OC(=O)CCC)[C@@H](OC(=O)CCC)[C@H]1OC(=O)CCC | 4.89 | 3.78 |
| 3.1 | 7.5 | 4.85 | CCCC(=O)OC[C@H]1O[C@H](O[C@@H]2c3cc4c(cc3[C@@H](c3cc(OC)c(O)c(OC)c3)[C@H]3C(=O)OC[C@@H]32)OCO4)[C@@H](OC(=O)CCC)[C@@H](OC(=O)CCC)[C@@H]1OC(=O)CCC | 2.71 | 3.84 |
| 3.52 | 4.71 | 5.05 | CCCC(=O)O[C@@H]1[C@@H](OC(=O)CCC)[C@H](C)O[C@@H](O[C@@H]2c3cc4c(cc3[C@@H](c3cc(OC)c(O)c(OC)c3)[C@H]3C(=O)OC[C@@H]32)OCO4)[C@@H]1OC(=O)CCC | 2.54 | 2.68 |
| 23.2 | 29.3 | > 40 | CCCC(=O)O[C@@H]1[C@@H](O[C@@H]2c3cc4c(cc3[C@@H](c3cc(OC)c(O)c(OC)c3)[C@H]3C(=O)OC[C@@H]32)OCO4)OC[C@@H](OC(=O)CCC)[C@@H]1OC(=O)CCC | 26.5 | 17.1 |

Continued, molecule first:

| SMILES | IC50 [3] [µM] | IC50 [4] [µM] | IC50 [5] [µM] | IC50 [1] [µM] | IC50 [2] [µM] |
| --- | --- | --- | --- | --- | --- |
| CCCC(=O)OC[C@H]1O[C@H](O[C@@H]2c3cc4c(cc3[C@@H](c3cc(OC)c(OC)c(OC)c3)[C@H]3C(=O)OC[C@@H]32)OCO4)[C@H](OC(=O)CCC)[C@@H](OC(=O)CCC)[C@@H]1OC(=O)CCC | > 40 | > 40 | > 40 | > 40 | > 40 |
| CCCC(=O)OC[C@H]1O[C@H](O[C@@H]2c3cc4c(cc3[C@@H](c3cc(OC)c(OC)c(OC)c3)[C@H]3C(=O)OC[C@@H]32)OCO4)[C@H](OC(=O)CCC)[C@@H](OC(=O)CCC)[C@H]1OC(=O)CCC | 0.61 | 1.27 | 1.65 | 0.14 | 0.62 |
| CCCC(=O)OC[C@H]1O[C@H](O[C@@H]2c3cc4c(cc3[C@@H](c3cc(OC)c(OC)c(OC)c3)[C@H]3C(=O)OC[C@@H]32)OCO4)[C@@H](OC(=O)CCC)[C@@H](OC(=O)CCC)[C@@H]1OC(=O)CCC | > 40 | > 40 | > 40 | > 40 | > 40 |
| CCCC(=O)OC[C@H]1O[C@H](O[C@H]2[C@H](OC(=O)CCC)[C@@H](OC(=O)CCC)[C@@H](O[C@@H]3c4cc5c(cc4[C@@H](c4cc(OC)c(OC)c(OC)c4)[C@H]4C(=O)OC[C@@H]43)OCO5)O[C@@H]2COC(=O)CCC)[C@H](OC(=O)CCC)[C@@H](OC(=O)CCC)[C@@H]1OC(=O)CCC | > 40 | > 40 | > 40 | > 40 | > 40 |
| CCCC(=O)OC[C@H]1O[C@@H](O[C@H]2[C@H](OC(=O)CCC)[C@@H](OC(=O)CCC)[C@@H](O[C@@H]3c4cc5c(cc4[C@@H](c4cc(OC)c(OC)c(OC)c4)[C@H]4C(=O)OC[C@@H]43)OCO5)O[C@@H]2COC(=O)CCC)[C@H](OC(=O)CCC)[C@@H](OC(=O)CCC)[C@H]1OC(=O)CCC | > 40 | > 40 | > 40 | > 40 | > 40 |
| CCCC(=O)OC[C@H]1O[C@H](O[C@H]2[C@H](OC(=O)CCC)[C@@H](OC(=O)CCC)[C@@H](O[C@@H]3c4cc5c(cc4[C@@H](c4cc(OC)c(O)c(OC)c4)[C@H]4C(=O)OC[C@@H]43)OCO5)O[C@@H]2COC(=O)CCC)[C@H](OC(=O)CCC)[C@@H](OC(=O)CCC)[C@@H]1OC(=O)CCC | > 40 | > 40 | > 40 | > 40 | > 40 |
| CCCC(=O)OC[C@H]1O[C@@H](O[C@H]2[C@H](OC(=O)CCC)[C@@H](OC(=O)CCC)[C@@H](O[C@@H]3c4cc5c(cc4[C@@H](c4cc(OC)c(O)c(OC)c4)[C@H]4C(=O)OC[C@@H]43)OCO5)O[C@@H]2COC(=O)CCC)[C@H](OC(=O)CCC)[C@@H](OC(=O)CCC)[C@H]1OC(=O)CCC | 18.6 | > 40 | > 40 | 9.59 | 20.2 |
| CCCC(=O)OC[C@H]1O[C@@H](O[C@@H]2c3cc4c(cc3[C@@H](c3cc(OC)c(OC)c(OC)c3)[C@H]3C(=O)OC[C@@H]32)OCO4)[C@H](OC(=O)CCC)[C@@H](OC(=O)CCC)[C@@H]1OC(=O)CCC | 1.12 | 1.69 | 1.26 | 0.61 | 0.83 |
| CCCC(=O)OC[C@H]1O[C@@H](O[C@@H]2c3cc4c(cc3[C@@H](c3cc(OC)c(OC)c(OC)c3)[C@H]3C(=O)OC[C@@H]32)OCO4)[C@H](OC(=O)CCC)[C@@H](OC(=O)CCC)[C@H]1OC(=O)CCC | 17.8 | 22.1 | 26.5 | 3.15 | 18.1 |
| COc1cc([C@@H]2c3cc4c(cc3[C@@H](O[C@@H]3O[C@@H]5CO[C@@H](C)O[C@H]5[C@H](O)[C@H]3O)[C@H]3COC(=O)[C@H]23)OCO4)cc(OC)c1O [ETOPOSIDE] | 11.9 | 32.8 | 17.1 | 0.31 | 8.12 |
